Test results published in ChEMBL document CHEMBL1133118 (J Med Chem, 2000).
One block for each compound: values may come before it.

What was measured:
[1] = target: T1, Adenosine receptor A2b (Homo sapiens, UniProt P29275); assay: Displacement of [3H]DPCPX from Adenosine A2b receptor expressed in […]; range 183-278; assay type: cell-based
T1 sequence (P29275 whole entry): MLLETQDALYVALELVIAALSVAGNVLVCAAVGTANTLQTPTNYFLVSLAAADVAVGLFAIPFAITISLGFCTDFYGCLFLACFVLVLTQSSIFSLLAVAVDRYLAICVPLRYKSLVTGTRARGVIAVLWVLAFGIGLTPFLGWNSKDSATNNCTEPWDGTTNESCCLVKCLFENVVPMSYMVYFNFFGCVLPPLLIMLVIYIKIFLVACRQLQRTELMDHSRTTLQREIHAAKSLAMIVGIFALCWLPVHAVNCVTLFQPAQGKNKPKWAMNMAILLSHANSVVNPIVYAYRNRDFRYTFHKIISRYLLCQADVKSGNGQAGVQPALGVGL

[2] = target: T2, Adenosine receptor A3 (Homo sapiens, UniProt P0DMS8); assay: Displacement of [3H]MRE3008-F20 from human adenosine A3 receptor expressed in CHO cells; range 51-70; assay type: cell-based
T2 sequence (P0DMS8 whole entry): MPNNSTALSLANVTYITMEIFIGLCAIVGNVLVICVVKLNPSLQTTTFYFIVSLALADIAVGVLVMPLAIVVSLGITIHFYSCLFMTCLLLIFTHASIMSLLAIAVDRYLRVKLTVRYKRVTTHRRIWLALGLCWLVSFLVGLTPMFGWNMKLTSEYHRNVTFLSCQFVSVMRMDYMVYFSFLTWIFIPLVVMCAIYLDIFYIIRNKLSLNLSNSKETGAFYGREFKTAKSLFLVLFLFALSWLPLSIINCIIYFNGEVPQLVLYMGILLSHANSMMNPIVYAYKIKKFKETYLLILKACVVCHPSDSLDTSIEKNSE

[3] = target: Adenosine receptors; A1 & A3 (Homo sapiens) (UniProt P30542+P0DMS8); assay: Ratio of binding affinity of human A1 receptor to that of human A3 receptor; assay type: protein assay
Procedure, shortened: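 Ki ratio from displacement in CHO membranes, 6–8 concentrations, n=3-6, filtration counting. A1: 1 nM [3H]DPCPX, 50 μg protein, 120 min at 25 °C, nonspecific with 10 μM CHA. A3: 1 nM [3H]MRE3008-F20, 50 μg protein, Tris/10 mM MgCl2 pH 7.4, 120 min at 4 °C, nonspecific with 1 μM MRE3008-F20.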

[4] = target: Adenosine receptors; A2b & A3 (Homo sapiens) (UniProt P29275+P0DMS8); assay: Ratio of binding affinity of human A2B receptor to that of human A3 receptor; assay type: protein assay
Procedure, shortened: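 Ki ratio, n=3-6, 6–8 concentrations. A2B in HEK-293 membranes (20 μg): 40 nM [3H]DPCPX, 50 mM Tris HCl, 10 mM MgCl2, 1 mM EDTA, 0.1 mM benzamidine pH 7.4, 2 IU/mL adenosine deaminase, 60 min at 25 °C, nonspecific with 100 μM NECA. A3 in CHO membranes (50 μg): 1 nM [3H]MRE3008-F20, 120 min at 4 °C.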

[5] = target: T3, Adenosine receptor A3 (Homo sapiens) (UniProt P0DMS8); assay: Percentage of blockade by 1 uM of the inhibition by 100 nM IB-MECA-inhibited cAMP accumulation in CHO cells expressing human adenosine A3 receptor.; assay type: functional, cell-based
T3 sequence (whole entry): T2 sequence (P0DMS8 whole entry)
Procedure, shortened: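 CHO cells stably expressing human A3 receptor; membranes in 50 mM Tris HCl, 10 mM MgCl2, 1 mM EDTA pH 7.4 with 5 μM GTP, 0.5 mM […] and 2.0 IU/mL adenosine deaminase. Preincubated 10 min at 37 °C, then IB-MECA (100 nM) and/or antagonist with 1 mM ATP and 10 μM forskolin for 10 min. Boiled 2 min. cAMP read by [3H]cAMP competition with adrenal binding protein.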

[6] = target: T4, Adenosine receptor A2a (Homo sapiens, UniProt P29274); assay: Displacement of [3H]-SCH- 58261 from human adenosine A2A receptor expressed in CHO cells; range 70-130; assay type: cell-based
T4 sequence (P29274 whole entry): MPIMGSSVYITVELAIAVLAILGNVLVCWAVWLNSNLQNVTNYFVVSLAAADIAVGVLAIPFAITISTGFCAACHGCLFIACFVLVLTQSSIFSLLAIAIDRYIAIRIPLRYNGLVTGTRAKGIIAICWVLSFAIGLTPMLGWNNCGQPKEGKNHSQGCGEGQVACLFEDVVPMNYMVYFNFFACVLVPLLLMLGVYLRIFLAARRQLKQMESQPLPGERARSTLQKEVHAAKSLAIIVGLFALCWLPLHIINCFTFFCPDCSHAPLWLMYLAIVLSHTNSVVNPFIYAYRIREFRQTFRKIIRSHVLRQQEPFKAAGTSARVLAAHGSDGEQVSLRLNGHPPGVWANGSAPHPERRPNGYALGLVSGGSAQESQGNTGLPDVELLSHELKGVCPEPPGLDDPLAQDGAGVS
Procedure, shortened: (§1)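 Membranes from CHO cells stably expressing human A2A receptor, grown in DMEM/F12 without nucleosides, resuspended in 50 mM Tris HCl, 10 mM MgCl2, pH 7.4; 50 μg protein/assay. Competition with [3H]SCH 58261 at 6–8 or more compound concentrations, 60 min at 25 °C; nonspecific binding with 50 μM NECA. Filtration on GF/B filters, scintillation counting; n=3-6.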

[7] = target: T2, Adenosine receptor A3; assay: Displacement of [3H]MRE3008-F20 from human adenosine A3 receptor expressed in CHO cells; range 0.52-0.68; assay type: cell-based
[8] = target: T1, Adenosine receptor A2b; assay: Displacement of [3H]DPCPX from Adenosine A2b receptor expressed in […]; range 56-89; assay type: cell-based
[9] = target: T5, Adenosine receptor A1 (Homo sapiens, UniProt P30542); assay: Displacement of [3H]-DPCPX from human adenosine A1 receptor expressed in CHO cells; range 213-281; assay type: cell-based
T5 sequence (P30542 whole entry): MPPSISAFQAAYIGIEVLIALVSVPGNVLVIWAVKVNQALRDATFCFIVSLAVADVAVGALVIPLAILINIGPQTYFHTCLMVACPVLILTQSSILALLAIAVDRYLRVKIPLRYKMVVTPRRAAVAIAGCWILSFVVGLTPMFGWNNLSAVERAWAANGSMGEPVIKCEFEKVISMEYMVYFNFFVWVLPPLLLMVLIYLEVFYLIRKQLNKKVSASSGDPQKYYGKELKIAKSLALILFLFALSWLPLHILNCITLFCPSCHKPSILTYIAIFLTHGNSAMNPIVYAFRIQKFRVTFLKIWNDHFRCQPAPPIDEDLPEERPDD

[10] = target: T2, Adenosine receptor A3; assay: Inhibition of cAMP accumulation in CHO cells expressing human adenosine A3 receptor; range 3.0-6.9; assay type: functional, cell-based
[11] = target: T3, Adenosine receptor A3 (Homo sapiens); settings: CHO, 1 uM
[12] = target: T1, Adenosine receptor A2b; assay: Displacement of [3H]DPCPX from Adenosine A2b receptor expressed in CHO cells; assay type: cell-based
[13] = target: T4, Adenosine receptor A2a; assay: Displacement of [3H]-SCH- 58261 from human adenosine A2A receptor expressed in CHO cells; range 1770-2327; assay type: cell-based
[14] = target: T5, Adenosine receptor A1; assay: Displacement of [3H]DPCPX from human adenosine A1 receptor expressed in CHO cells; range 191-339; assay type: cell-based
[15] = target: T2, Adenosine receptor A3; assay: Displacement of [3H]MRE3008-F20 from human adenosine A3 receptor expressed in CHO cells; range 17-36; assay type: cell-based
[16] = target: T5, Adenosine receptor A1; assay: Displacement of [3H]DPCPX from human adenosine A1 receptor expressed in CHO cells; range 885-1163; assay type: cell-based
[17] = target: T4, Adenosine receptor A2a; assay: Displacement of [3H]-SCH- 58261 from human adenosine A2A receptor expressed in CHO cells; range 632-1003; assay type: cell-based; procedure, shortened: as §1
[18] = target: T2, Adenosine receptor A3; assay: Displacement of [3H]MRE3008-F20 from human adenosine A3 receptor expressed in CHO cells; range 2.13-3.62; assay type: cell-based
[19] = target: T3, Adenosine receptor A3 (Homo sapiens); settings: CHO, 1 uM; remark: listed apart in the source
[20] = target: T1, Adenosine receptor A2b; assay: Displacement of [3H]DPCPX from Adenosine A2b receptor expressed in HEK-293 cells; range 432-469
[21] = target: T4, Adenosine receptor A2a; assay: Displacement of [3H]-SCH- 58261 from human adenosine A2A receptor expressed in CHO cells; range 17-24; assay type: cell-based
Procedure, shortened: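 CHO membranes expressing human A2A receptor (50 μg protein) in 50 mM Tris HCl, 10 mM MgCl2, pH 7.4, competed against [3H]SCH 58261. At least 6–8 test concentrations were used, with 60 min incubation at 25 °C. Nonspecific binding defined by 50 μM NECA; n=3-6.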

[22] = target: T5, Adenosine receptor A1; assay: Displacement of [3H]DPCPX from human adenosine A1 receptor expressed in CHO cells; range 123-160; assay type: cell-based
[23] = target: T2, Adenosine receptor A3; assay: biochemical
[24] = target: T1, Adenosine receptor A2b; assay: Displacement of [3H]DPCPX from Adenosine A2b receptor expressed in HEK-293 cells; range 44-58

Ki [1]: 0.226 µM
Ki [2]: 0.06 µM
Ratio [3]: 25
Ratio [4]: 3.7
inhibition [5]: 39%
SMILES: O=C(Nc1cccc(Cl)c1)Nc1nc2nn(CCCc3ccccc3)cc2c2nc(-c3ccco3)nn12

Ki [6]: 0.095 µM
Ki [7]: 0.0006 µM
Ki [8]: 0.07 µM
Ki [9]: 0.245 µM
IC50 [10]: 0.0045 µM
Ratio [3]: 408
Ratio [4]: 116
inhibition [11]: 85%
SMILES: CCCCn1cc2c(nc(NC(=O)Nc3cccc(Cl)c3)n3nc(-c4ccco4)nc23)n1

Ki [12]: > 10 µM
Ki [13]: 2.03 µM
Ki [14]: 0.255 µM
Ki [15]: 0.025 µM
Ratio [3]: 10.2
Ratio [4]: > 400
inhibition [5]: 50%
SMILES: COc1ccc(NC(=O)Nc2nc3nn(CCc4cc(Br)c(Br)cc4Br)cc3c3nc(-c4ccco4)nn23)cc1

Ki [16]: 1.02 µM
Ki [17]: 0.796 µM
Ki [18]: 0.00278 µM
Ratio [3]: 365
Ratio [4]: 162
inhibition [19]: 70%
Ki [20]: 0.45 µM
SMILES: CC(C)(C)n1cc2c(nc(NC(=O)Nc3cccc(Cl)c3)n3nc(-c4ccco4)nc23)n1

Ki [21]: 0.02 µM
Ki [22]: 0.14 µM
Ratio [3]: 0.4
Ratio [4]: 0.15
inhibition [5]: 24%
Ki [23]: 0.348 µM
Ki [24]: 0.051 µM
SMILES: Nc1nc2n[nH]cc2c2nc(-c3ccco3)nn12
